Blank lines part the entries; values can stand above or below the substance they belong to.
Key:
Format in all cases: biochemical
[1] = target: T1, truncated PRMT3 (residues 211–531) (Homo sapiens, UniProt O60678); experiment: PRMT3 steady-state kinetics, radioactive filter-binding methylation assay
In short: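 E. coli-expressed His-tagged PRMT3 (residues 211–531) was used. Reactions in 50 mM HEPES pH 8, 10 mM NaCl, 0.5 mM EDTA, 0.5 mM DTT contained 0.25–8 μM N-acetylated H4(1–20) peptide (unmodified, K5me or K5ac). Products were P81 filter-bound, washed with NaHCO3 pH 9 and scintillation-counted. Rates (product/[E] per min) were fitted to the Hill or Michaelis-Menten equation, at least duplicate.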

[2] = target: human recombinant PRMT1 (Homo sapiens, UniProt Q99873); experiment: PRMT1 single-point radioactive methylation assay; details: compared with the unmodified peptide
[3] = target: T2, PRMT8 (Homo sapiens, UniProt Q9NR22); experiment: PRMT8 single-point radioactive methylation assay; details: compared with the unmodified peptide
[4] = target: T2, PRMT8; experiment: PRMT8 steady-state kinetics, radioactive filter-binding methylation assay; details: 0.05 μM PRMT8, 15 μM [14C]-SAM, 35 min, 30 °C; data not shown
In short: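 Recombinant His-tagged PRMT8 was expressed in E. coli BL21(DE3) and Ni-NTA purified. Reactions were run in 50 mM HEPES pH 8, 10 mM NaCl, 0.5 mM EDTA, 0.5 mM DTT with 0.25–16 μM N-acetylated H4(1–20) peptide (unmodified, K5me or K5ac), initiated with enzyme. They were isopropanol-quenched, P81 filter-bound, washed with NaHCO3 pH 9 and scintillation-counted against [14C]-SAM reference. Rates were Hill-fitted, at least duplicate.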

[5] = target: T1, truncated PRMT3 (residues 211–531); experiment: PRMT3 single-point radioactive methylation assay; details: 0.05 μM PRMT3, 5 μM [14C]-SAM, 10 μM peptide, 30 °C, 35 min

T1 sequence (O60678 211-531): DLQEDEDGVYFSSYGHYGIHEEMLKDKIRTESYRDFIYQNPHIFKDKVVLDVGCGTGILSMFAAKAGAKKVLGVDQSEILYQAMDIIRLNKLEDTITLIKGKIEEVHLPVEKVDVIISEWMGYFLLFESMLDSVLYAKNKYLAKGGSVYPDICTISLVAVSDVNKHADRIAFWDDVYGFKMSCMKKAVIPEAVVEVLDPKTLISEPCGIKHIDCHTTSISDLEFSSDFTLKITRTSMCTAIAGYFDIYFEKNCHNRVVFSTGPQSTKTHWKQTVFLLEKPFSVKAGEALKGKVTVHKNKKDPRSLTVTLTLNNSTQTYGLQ
T2 sequence (Q9NR22 whole entry): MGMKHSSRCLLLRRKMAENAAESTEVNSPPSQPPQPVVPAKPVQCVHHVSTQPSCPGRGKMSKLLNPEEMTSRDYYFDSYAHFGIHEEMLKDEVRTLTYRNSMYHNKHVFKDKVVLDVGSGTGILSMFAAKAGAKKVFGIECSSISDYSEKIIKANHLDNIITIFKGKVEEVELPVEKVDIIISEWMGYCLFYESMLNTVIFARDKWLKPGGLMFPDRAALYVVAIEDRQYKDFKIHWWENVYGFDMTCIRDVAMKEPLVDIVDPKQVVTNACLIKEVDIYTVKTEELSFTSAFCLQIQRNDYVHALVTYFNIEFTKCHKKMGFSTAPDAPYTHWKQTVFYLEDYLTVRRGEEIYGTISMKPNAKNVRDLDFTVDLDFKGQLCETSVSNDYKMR
human recombinant PRMT1, sequence (Q99873 whole entry): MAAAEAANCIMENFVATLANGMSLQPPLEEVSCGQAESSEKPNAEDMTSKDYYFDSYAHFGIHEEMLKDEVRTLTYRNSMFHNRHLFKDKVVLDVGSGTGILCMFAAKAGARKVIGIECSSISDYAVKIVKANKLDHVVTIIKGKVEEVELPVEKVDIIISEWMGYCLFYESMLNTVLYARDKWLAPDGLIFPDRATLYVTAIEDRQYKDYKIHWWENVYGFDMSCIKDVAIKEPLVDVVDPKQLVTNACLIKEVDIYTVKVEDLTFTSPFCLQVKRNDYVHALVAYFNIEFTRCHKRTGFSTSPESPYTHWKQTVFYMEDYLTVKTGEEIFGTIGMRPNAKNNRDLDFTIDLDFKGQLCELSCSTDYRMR

increase of K0.5 in comparison to Ac-H4(1-20) ([1]; PRMT3, Hill fit): 2 fold
Substance: Ac-SGRGKacGGKGLGKGGAKRHRK [Ac-H4(1-20)K5ac]

Substance: Ac-H4(1-21): N-terminally acetylated histone H4 peptide, residues 1-21
effect of the modification on arginine methylation by PRMT1 [2]: did not strongly affect arginine methylation
effect of the modification on arginine methylation by PRMT8 [3]: did not strongly affect arginine methylation

Substance: Ac-SGRGKmeGGKGLGKGGAKRHRK [Ac-H4(1-20)K5me]
peptide concentration above which substrate inhibition appeared ([1]; 0.05 μM PRMT3, 15 μM [14C]-SAM, 35 min, 30 °C, data not shown): above 8 μM
increase of kcat in comparison to Ac-H4(1-20) ([1]; PRMT3, Hill fit): 3 fold
catalytic efficiency higher than Ac-H4(1-20) ([1]; PRMT3, kcat/K0.5): ~4 fold
peptide concentration above which substrate inhibition appeared [4]: above 4 μM
increase in arginine methylation in comparison to Ac-H4(1-20) [5]: over 5 fold

Reference: article PMC5776680 (Biochemistry, 2017)
